Experimental data taken from ChEMBL document CHEMBL3414569, “Amino acid modified xanthone derivatives: novel, highly promising membrane-active antimicrobials for multidrug-resistant Gram-positive bacterial infections” (J Med Chem, 2015).
In brackets after ≈: the same amount, converted by molar mass. Activity calls are given as the source filed them.

Assays:
[1] = test system: Staphylococcus aureus; assay: Antimicrobial activity against Staphylococcus aureus DM4001 by broth macrodilution method; format: functional
Summary of the method: (§1)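 Broth macrodilution MIC in Mueller Hinton broth following CLSI guidelines. Inoculum was prepared by direct colony suspension from an 18−20 h tryptic soy agar plate.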

[2] = test system: Staphylococcus aureus; assay: Antimicrobial activity against methicillin resistant Staphylococcus aureus DM21455 by broth macrodilution method; format: functional; summary of the method: as §1
[3] = test system: Staphylococcus aureus; assay: Antimicrobial activity against methicillin resistant Staphylococcus aureus DM09809R by broth macrodilution method; format: functional; summary of the method: as §1
[4] = test system: Bacillus cereus; assay: Antimicrobial activity against Bacillus cereus ATCC 11778 by broth macrodilution method; format: functional
Summary of the method: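 CLSI broth macrodilution in Mueller Hinton broth. Inoculum was made by direct colony suspension from colonies on an 18−20 h tryptic soy agar plate. The value is the MIC.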

[5] = Induction of hemolysis in New Zealand white rabbit RBC after 1 hr; format: cell-based, Oryctolagus cuniculus, Erythrocyte; settings: New Zealand white, red blood cells (RBC)
Summary of the method: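 Fresh red blood cells isolated from New Zealand white rabbits. Lysis measured over a compound concentration series; HC50 taken as the concentration lysing 50% of RBCs.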

[6] = Retention time of the compound; format: physicochemical
Summary of the method: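 Reverse-phase HPLC of 20 μL injections of a 10 μg/mL sample at 1 mL/min. Gradient: 5−55% ACN over 5 min, then 55−95% over 15 min.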

[7] = Selectivity index, ratio of HC50 for induction of hemolysis in New Zealand white rabbit RBC to MIC for Staphylococcus aureus DM4001
[8] = Selectivity index, ratio of HC50 for induction of hemolysis in New Zealand white rabbit RBC to MIC for Staphylococcus aureus DM21455
[9] = Selectivity index, ratio of HC50 for induction of hemolysis in New Zealand white rabbit RBC to MIC for Staphylococcus aureus DM09809R
[10] = Selectivity index, ratio of HC50 for induction of hemolysis in New Zealand white rabbit RBC to MIC for Bacillus cereus ATCC 11778
[11] = test system: Staphylococcus aureus; assay: Antimicrobial activity against methicillin sensitive Staphylococcus aureus isolates by broth macrodilution method; format: functional
[12] = test system: Staphylococcus aureus; assay: Antimicrobial activity against vancomycin-intermediate sensitive Staphylococcus aureus isolates by broth macrodilution method; format: functional
[13] = test system: Staphylococcus aureus; assay: Antimicrobial activity against methicillin resistant Staphylococcus aureus isolates by broth macrodilution method; format: functional
[14] = test system: Staphylococcus aureus; assay: Antimicrobial activity against epidemic methicillin resistant Staphylococcus aureus isolates by broth macrodilution method; format: functional
[15] = test system: Staphylococcus aureus; assay: Antimicrobial activity against multidrug resistant Staphylococcus aureus isolates by broth macrodilution method; format: functional
[16] = test system: Staphylococcus epidermidis; assay: Antimicrobial activity against Staphylococcus epidermidis isolates by broth macrodilution method; format: functional
[17] = test system: Enterococcus; assay: Antimicrobial activity against vancomycin-sensitive Enterococcus isolates by broth macrodilution method; format: functional
[18] = test system: Enterococcus; assay: Antimicrobial activity against vancomycin-resistant Enterococcus isolates by broth macrodilution method; format: functional
[19] = test system: Streptococcus; assay: Antimicrobial activity against Streptococcus isolates by broth macrodilution method; format: functional
[20] = test system: Corynebacterium jeikeium; assay: Antimicrobial activity against Corynebacterium jeikeium isolates by broth macrodilution method; format: functional
[21] = test system: Listeria monocytogenes; assay: Antimicrobial activity against Listeria monocytogenes isolates by broth macrodilution method; format: functional
[22] = test system: Staphylococcus aureus; assay: Antimicrobial activity against Staphylococcus aureus ATCC 29213 by broth macrodilution method; format: functional; summary of the method: as §1
[23] = test system: Lipid bilayer; assay: Induction of vesicle leakage in DOPE/DOPG large unilamellar vesicles assessed as calcein release at 1/16 compound to lipid ratio by fluorescence assay; format: functional
Summary of the method: (§2)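 100 nm LUVs (DOPE/DOPG 75/25 or DOPC) made by film hydration in 80 mM calcein, 50 mM HEPES, 100 mM NaCl, 0.3 mM EDTA, pH 7.4. Then 7 freeze–thaw cycles, 15 extrusions and Sephadex G-50 clean-up. Compound added from DMF (<0.2%) at 50 μM final phospholipid. Fluorescence read at ex 490/em 520 nm for 30 min; 0.1% Triton X-100 set 100% lysis; three independent experiments.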

[24] = test system: Staphylococcus aureus; assay: Antimicrobial activity against Staphylococcus aureus ATCC 29213 at 0.5 times MIC measured after 17 passages by multistep passage drug resistance selection study relative to wild type Staphylococcus aureus ATCC 29213 before passage; format: functional
Summary of the method: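 Multipassage selection in S. aureus ATCC29213 across an eight-concentration dilution series. Growth was read after 20−22 h. Bacteria growing at 0.5 × MIC were repassaged into a fresh series, 17 passages in total. Resistance was defined as a more than 4-fold rise over the initial MIC.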

[25] = test system: Lipid bilayer; assay: Induction of vesicle leakage in DOPC large unilamellar vesicles assessed as calcein release at 1/16 compound to lipid ratio by fluorescence assay; format: functional; summary of the method: as §2
[26] = test system: Lipid bilayer; assay: Induction of vesicle leakage in DOPE/DOPG large unilamellar vesicles assessed as calcein release at 1/32 compound to lipid ratio by fluorescence assay; format: functional; summary of the method: as §2
[27] = test system: Lipid bilayer; assay: Induction of vesicle leakage in DOPE/DOPG large unilamellar vesicles assessed as calcein release at 1/64 compound to lipid ratio by fluorescence assay; format: functional; summary of the method: as §2
[28] = test system: Staphylococcus aureus; assay: Antimicrobial activity against teicoplanin intermediate resistant Staphylococcus aureus isolates by broth macrodilution method; format: functional
[29] = test system: Staphylococcus aureus; assay: Antimicrobial activity against methicillin resistant Staphylococcus aureus DM21455 in absence of 4% BSA by broth macrodilution method; format: functional; summary of the method: as §1
[30] = test system: Staphylococcus aureus; assay: Antimicrobial activity against methicillin resistant Staphylococcus aureus DM21455 in presence of 4% BSA by broth macrodilution method; format: functional
Summary of the method: (§3)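 MIC by CLSI broth macrodilution in Mueller Hinton broth, with BSA added to the bacterial suspension at a final 4% w/v. Inoculum was made by direct colony suspension from an 18−20 h tryptic soy agar plate.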

[31] = test system: Staphylococcus aureus; assay: Antimicrobial activity against Staphylococcus aureus ATCC 29213 in absence of 4% BSA by broth macrodilution method; format: functional; summary of the method: as §1
[32] = test system: Staphylococcus aureus; assay: Antimicrobial activity against Staphylococcus aureus ATCC 29213 in presence of 4% BSA by broth macrodilution method; format: functional; summary of the method: as §3
[33] = test system: Mus musculus; assay: Toxicity in C57BL6 mouse eye assessed as induction of toxicity related clinical signs at 3 mg/ml applied topically 5 times/day for 4 days; format: organism-based; settings: in vivo, topical_or_ocular, 96 h
Summary of the method: (§4)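 Three healthy wild-type C57BL6 mice (6−8 weeks) per treatment received 0.5, 1 or 3 mg/mL compound in 10 mM PBS. Applied topically to the eye 5 times/day for 4 days. Corneal clarity checked daily through day 4 by slit-lamp biomicroscopy; histological sections also inspected.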

[34] = test system: Mus musculus; assay: Toxicity in C57BL6 mouse eye assessed as effect on corneal clarity at 3 mg/ml applied topically 5 times/day for 4 days by slit lamp biomicroscopy; format: organism-based, Cornea; settings: in vivo, topical_or_ocular, 96 h; summary of the method: as §4
[35] = test system: Mus musculus; assay: Toxicity in C57BL6 mouse eye assessed as effect on wound closure at 3 mg/ml applied topically 5 times/day for 4 days by slit lamp biomicroscopy; format: organism-based; settings: in vivo, topical_or_ocular, 96 h
[36] = test system: Mus musculus; assay: Toxicity in C57BL6 mouse eye assessed as inflammatory response at 3 mg/ml applied topically 5 times/day for 4 days by slit lamp biomicroscopy; format: organism-based; settings: in vivo, topical_or_ocular, 96 h; summary of the method: as §4
[37] = test system: Staphylococcus aureus; assay: Antimicrobial activity against Staphylococcus aureus ATCC 29213 infected in mouse cornea infection model assessed as reduction in viable bacterial count at 0.3% solution applied topically 5 times/day dosed 1 day after infection relative to control; format: functional
Summary of the method: (§5)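 Mouse cornea given three superficial 1 mm scratches on one eye under ketamine/xylazine, then 10 μL of S. aureus ATCC 29213 suspension (1 × 10^8 CFU/mL in USP phosphate buffer) applied topically. Treated topically 5 times/day from day 1 postinfection; PBS negative control; 4 mice/group killed on days 1, 2 and 3. Corneas homogenized in 0.9% NaCl with 0.25% BSA, plated in duplicate on TSA (48 h, 35 °C); log10 CFU/cornea.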

[38] = test system: Lipid bilayer; assay: Induction of vesicle leakage in DOPC large unilamellar vesicles assessed as calcein release at 1/64 compound to lipid ratio by fluorescence assay
[39] = test system: Staphylococcus aureus; assay: Antimicrobial activity against Staphylococcus aureus ATCC 29213 infected in mouse cornea infection model assessed as reduction in viable bacterial count at 0.02% solution applied topically 5 times/day dosed 1 day after infection relative to control; format: functional; summary of the method: as §5

Work on `COC(=O)C(CCCNC(=N)N)NC(=O)C(CCCNC(=N)N)NC(=O)COc1cc2oc3cc(OCC(=O)NC(CCCNC(=N)N)C(=O)NC(CCCNC(=N)N)C(=O)OC)c(OC)c(CC=C(C)C)c3c(=O)c2c(O)c1CC=C(C)C` (stereo not drawn) yielded an MIC [1] of 0.5 mg/L (≈ 0.424 µM), an MIC [2] of 2 mg/L (≈ 1.7 µM) and an MIC [3] of 3 mg/L (≈ 2.54 µM). It also gave an MIC [4] of 3 mg/L (≈ 2.54 µM), an HC50 at 1 h [5] of 277 µg/mL and a Retention_time [6] of 6.49 min. It also gave a Selectivity Index [7] of 92, a Selectivity Index [8] of 92 and a Selectivity Index [9] of 92. For the same molecule, the Selectivity Index [10] was 92, the MIC [11] was 2 mg/L (≈ 1.7 µM) and the MIC [12] was 2 mg/L (≈ 1.7 µM). For the same molecule, the MIC [13] was 2 mg/L (≈ 1.7 µM), the MIC [14] was 2 mg/L (≈ 1.7 µM) and the MIC [15] was 2 mg/L (≈ 1.7 µM). The MIC [16] was 2 mg/L (≈ 1.7 µM), the MIC [17] was 2 mg/L (≈ 1.7 µM) and the MIC [18] was 1 mg/L (≈ 0.848 µM). The MIC [19] was 2 mg/L (≈ 1.7 µM), the MIC [20] was 2 mg/L (≈ 1.7 µM) and the MIC [21] was 2 mg/L (≈ 1.7 µM). The MIC [22] was 2 mg/L (≈ 1.7 µM), the Activity [23] was 99.2% and the Activity [24] was “Active”. For the same molecule, the Activity [25] was less than 15%, the Activity [26] was 67.9% and the Activity [27] was 24.6%. It also gave an MIC [28] of 2 mg/L (≈ 1.7 µM), an MIC [29] of 1.56 mg/L (≈ 1.32 µM) and an MIC [30] of 12.5 mg/L. The MIC [31] was 3.12 mg/L (≈ 2.65 µM), the MIC [32] was 12.5 mg/L and the Activity [33] was “Non-toxic”. For the same molecule, the Activity [34] was “Non-toxic”, the Activity [35] was “Non-toxic” and the Activity [36] was “Non-toxic”. The “inhibition (INH)” value [37] was 99.9% and the Activity [38] was less than 15%.

`CCN(CC)CCCCOc1cc2oc3cc(OCCCCN(CC)CC)c(OC)c(CC=C(C)C)c3c(=O)c2c(O)c1CC=C(C)C` showed an MIC [1] of 2 mg/L (≈ 3.01 µM), an MIC [2] of 0.5 mg/L (≈ 0.752 µM) and an MIC [3] of 2 mg/L (≈ 3.01 µM). The MIC [4] was 3 mg/L (≈ 4.51 µM), the HC50 at 1 h [5] was 20 µg/mL and the Selectivity Index [7] was 7. It also gave a Selectivity Index [8] of 7, a Selectivity Index [9] of 7 and a Selectivity Index [10] of 7. The Ratio [39] was less than 1.
